Here are results for 1 molecule from ChEMBL document CHEMBL1157810, “Synthesis and evaluation of nitric oxide-releasing derivatives of farnesylthiosalicylic acid as anti-tumor agents” (Bioorg Med Chem, 2010).

Active and inactive are the calls of the source. The rule behind the calls is not given here.

By IC50 is commonly meant the concentration needed to halve the response being measured. Higher therefore signals lower potency.

A short description of test [1]: Cytotoxicity against human U87 cells after 48 hrs by MTT assay. The format is functional, cell-based, U-87MG ATCC. As to conditions: U-87 MG. Summed up:
(§1)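 Cells at 5–10 × 10³/well grown overnight in RPMI-1640, then exposed in triplicate to a concentration series for 48 h. MTT (1 mg/mL) added for the final 4 h, formazan dissolved in DMSO, read at 570 nm against 595 nm reference. Untreated cells served as negative control, 1% Triton-treated cells as positive control. Inhibition calculated relative to negative-control OD. IC50 taken as concentration giving 50% growth inhibition.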
On the technique in general: Tetrazolium dyes change colour on reduction, which living cells bring about.

The test system of test [2] is MCF7. The test can be described thus: Induction of NO production in human MCF7 cells at 100 uM after 30 to 300 mins by Griess assay. In kind it is functional, cell-based. Summed up: (§2)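 Cells treated with compound at 100 µM. Nitrate/nitrite in cell lysates measured by Griess reaction at 540 nm over 30–300 min and quantified from a sodium nitrate standard curve. Diluent-treated cells gave background. Reported values are means of two experiments at 240 min post-treatment.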
On the technique in general: The Griess reaction detects nitrite, a stable product of nitric oxide.

Test [3] deals with MDA-MB-231. The test can be described thus: Ratio of IC50 for FTA to IC50 for drug for cytotoxicity against human MDA-MB-231 cells after 48 hrs by MTT assay. In kind it is functional.
A further test has as its system U-87MG ATCC. The test can be described thus: Induction of NO production in human U87 cells at 100 uM after 30 to 300 mins by Griess assay. In kind it is functional, cell-based. Summed up: as §2
Test [4] relates to SGC-7901. As to the kind of experiment: Induction of NO production in human SGC7901 cells at 100 uM after 30 to 300 mins by Griess assay. In kind it is functional, cell-based. Summed up: as §2
Test [5] deals with U-251. As to the kind of experiment: Cytotoxicity against human U251 cells after 48 hrs by MTT assay. In kind it is functional, cell-based. As to conditions: U-251, 48 h. A digest of the protocol: as §1
The test system of test [6] is MDA-MB-231. The test can be described thus: Ratio of IC50 for sorafenib to IC50 for drug for cytotoxicity against human MDA-MB-231 cells after 48 hrs by MTT assay. In kind it is functional.
Test [7] has as its system U-251. As to the kind of experiment: Induction of NO production in human U251 cells at 100 uM after 30 to 300 mins by Griess assay. In kind it is functional, cell-based. A digest of the protocol:
as §2

For test [8], the system named is MDA-MB-231. As to the kind of experiment: Induction of NO production in human MDA-MB-231 cells at 100 uM after 30 to 300 mins by Griess assay. The format is functional, cell-based. A digest of the protocol:
as §2

Test [9] deals with SGC-7901. As to the kind of experiment: Cytotoxicity against human SGC7901 cells after 48 hrs by MTT assay. As to conditions: SGC-7901, 48 h. The format is functional, cell-based. A digest of the protocol: as §1
Test [10] concerns MCF7. The test can be described thus: Cytotoxicity against human MCF7 cells after 48 hrs by MTT assay. The format is functional, cell-based. As to conditions: MCF7, 48 h. Summed up:
as §1

For test [11], the system named is MDA-MB-231. As to the kind of experiment: Cytotoxicity against human MDA-MB-231 cells after 48 hrs by MTT assay. The format is functional, cell-based. As to conditions: MDA-MB-231, 48 h. Summed up: as §1

With `CC(C)=CCC/C(C)=C/CC/C(C)=C/CSc1ccccc1C(=O)N1CCC[C@H]1C(=O)OCC#CCOc1no[n+]([O-])c1S(=O)(=O)c1ccccc1`, the half-inhibitory concentration (IC50) in test [1] was determined as 13.5 µM; in the test with U-251 [5] it was 3.56 µM; in the test on SGC-7901 [9] it was 7.35 µM; in the test with MCF7 [10], 5.49 µM; with MDA-MB-231 [11], 1.07 µM. In addition, the result in the test with MCF7 [2], in the test with U-87MG ATCC, in the test with SGC-7901 [4], in the test on U-251 [7] and in the test on MDA-MB-231 [8] was Active. In addition, the entries for the “Ratio IC50” value in the test with MDA-MB-231 [3] and in the test with MDA-MB-231 [6] were 50 and 4, respectively.
